# Data published in ChEMBL document CHEMBL1144684, “Evaluation of a series of naphthamides as potent, orally active vascular endothelial growth factor receptor-2 tyrosine kinase inhibitors” (J Med Chem, 2008).
# Activity calls are given as the source filed them. The calls are words filed in the database; no cut-off is given here.
# Tests used:
# HUVEC [1] = experiment: Inhibition of bFGF-induced proliferation of HUVEC; type: functional, cell-based; conditions: Homo sapiens
# Procedure, shortened: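 HUVEC seeded at 3000/well in DMEM with 10% FBS, 22 h; 2 h preincubation with serial compound dilutions, then 50 ng/mL VEGF or 20 ng/mL bFGF for 72 h at 37 °C. Freeze–thaw, CyQuant DNA dye read-out; IC50 by four-parameter logistic fit, averaged over ≥2 experiments.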
# [2] = target: Tyrosine-protein kinase Lck (Homo sapiens, UniProt P06239); experiment: Inhibition of Lck
# Angiopoietin-1 receptor = Angiopoietin-1 receptor (Homo sapiens, UniProt Q02763); experiment: Inhibition of Tie2
# HUVEC [3] = experiment: Inhibition of VEGF-induced proliferation of HUVEC; type: functional, cell-based; conditions: Homo sapiens
# Aurora kinase A = target: T1, Aurora kinase A (Homo sapiens, UniProt O14965); experiment: Inhibition of Aurora A
# T1 sequence (O14965 whole entry): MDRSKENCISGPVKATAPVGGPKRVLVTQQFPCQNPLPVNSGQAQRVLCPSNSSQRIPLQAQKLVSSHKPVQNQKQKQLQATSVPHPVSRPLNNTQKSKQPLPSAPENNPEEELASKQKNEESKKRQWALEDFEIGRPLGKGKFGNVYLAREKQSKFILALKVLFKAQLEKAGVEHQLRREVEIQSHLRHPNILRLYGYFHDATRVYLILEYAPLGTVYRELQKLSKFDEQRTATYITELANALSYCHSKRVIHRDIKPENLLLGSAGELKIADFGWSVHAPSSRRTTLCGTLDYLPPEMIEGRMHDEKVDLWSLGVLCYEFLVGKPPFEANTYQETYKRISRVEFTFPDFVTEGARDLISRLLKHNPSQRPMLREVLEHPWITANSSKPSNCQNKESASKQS
# [4] = target: Vascular endothelial growth factor receptor 2 (Homo sapiens, UniProt P35968)
# [5] = target: Hepatocyte growth factor receptor (Homo sapiens, UniProt P08581); experiment: Inhibition of c-Met
# HUVEC [6] = experiment: Selectivity of IC50 for VEGF-induced proliferation over IC50 for bFGF-induced proliferation of HUVEC; type: functional, Homo sapiens
# Procedure, shortened: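 HUVECs were seeded at 3000 cells/well in DMEM/10% FBS with pen/strep and cultured for 22 h. They were preincubated 2 h with serially diluted compound, then stimulated with 50 ng/mL VEGF or 20 ng/mL bFGF for 72 h at 37 °C, 5% CO2. Cells were washed, frozen at -70 °C and stained with CyQuant. IC50s came from a four-parameter logistic fit, averaged over ≥2 experiments; the VEGF IC50 was compared against the bFGF IC50.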
# Aurora kinase B = Aurora kinase B (Homo sapiens, UniProt Q96GD4); experiment: Inhibition of Aurora B
# [7] = Intrinsic clearance in human liver microsomes at 1 uM; type: ADME, Microsome; conditions: read-out: Stability
# Procedure, shortened: (§1)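 Human or rat liver microsomes (0.25 mg protein/mL) with 1 mM NADPH, 2 mM MgCl2 in 50 mM potassium phosphate pH 7.4 at 37 °C; compound 1 µM final. Sampled 0–40 min into acetonitrile, LC-MS/MS; ln % remaining vs time slope gives T1/2; CLint = (0.693/T1/2)/0.25 mg/mL.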
# [8] = Volume of distribution at steady state in Sprague-Dawley rat at 0.5 mg/kg, iv; type: ADME, organism-based; parameters: dose 0.5 mg/kg, route intravenous; conditions: in vivo, read-out: Vdss
# Procedure, shortened: (§2)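 Male Sprague–Dawley rats dosed iv at 0.5 mg/kg as DMSO solution or po at 2 mg/kg as suspension in 100% OraPlus. Serial jugular blood, plasma LC-MS/MS quantitation, noncompartmental analysis.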
# [9] = AUC (0 to infinity) in Sprague-Dawley rat at 2 mg/kg, po; type: ADME, organism-based; parameters: time infinity, dose 2 mg/kg, route oral; conditions: plasma
# Procedure, shortened: (§3)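 Male Sprague–Dawley rats dosed iv via femoral vein as DMSO solution (1 or 0.5 mg/kg) or po by gavage as OraPlus suspension (pH 2.0–2.2 with methanesulfonic acid; 10 or 2 mg/kg). Serial jugular blood over 12–24 h; plasma acetonitrile precipitation, LC-MS/MS (MRM) with internal standard; noncompartmental parameters.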
# [10] = Clearance in Sprague-Dawley rat at 0.5 mg/kg, iv; type: ADME, organism-based; parameters: dose 0.5 mg/kg, route intravenous; conditions: in vivo; procedure, shortened: as §3
# [11] = Tmax in Sprague-Dawley rat at 2 mg/kg, po; type: ADME, organism-based; parameters: dose 2 mg/kg, route oral; conditions: in vivo; procedure, shortened: as §2
# [12] = Intrinsic clearance in rat liver microsomes at 1 uM; type: ADME, Microsome; conditions: read-out: Stability; procedure, shortened: as §1
# [13] = Cmax in Sprague-Dawley rat at 2 mg/kg, po; type: ADME, organism-based; parameters: dose 2 mg/kg, route oral; conditions: in vivo; procedure, shortened: as §3
# [14] = Oral bioavailability in Sprague-Dawley rat at 2 mg/kg; type: ADME, organism-based; conditions: in vivo; procedure, shortened: as §2
# [15] = Half life in Sprague-Dawley rat at 0.5 mg/kg, iv; type: ADME, organism-based; parameters: dose 0.5 mg/kg, route intravenous; conditions: in vivo; procedure, shortened: as §3
# [16] = target: Vascular endothelial growth factor receptor 3 (Homo sapiens) (UniProt P35916); experiment: Inhibition of human VEGFR3
# [17] = Aqueous solubility in 0.01 N Hcl; type: physicochemical
# Hepatocyte growth factor receptor, sequence (P08581 whole entry): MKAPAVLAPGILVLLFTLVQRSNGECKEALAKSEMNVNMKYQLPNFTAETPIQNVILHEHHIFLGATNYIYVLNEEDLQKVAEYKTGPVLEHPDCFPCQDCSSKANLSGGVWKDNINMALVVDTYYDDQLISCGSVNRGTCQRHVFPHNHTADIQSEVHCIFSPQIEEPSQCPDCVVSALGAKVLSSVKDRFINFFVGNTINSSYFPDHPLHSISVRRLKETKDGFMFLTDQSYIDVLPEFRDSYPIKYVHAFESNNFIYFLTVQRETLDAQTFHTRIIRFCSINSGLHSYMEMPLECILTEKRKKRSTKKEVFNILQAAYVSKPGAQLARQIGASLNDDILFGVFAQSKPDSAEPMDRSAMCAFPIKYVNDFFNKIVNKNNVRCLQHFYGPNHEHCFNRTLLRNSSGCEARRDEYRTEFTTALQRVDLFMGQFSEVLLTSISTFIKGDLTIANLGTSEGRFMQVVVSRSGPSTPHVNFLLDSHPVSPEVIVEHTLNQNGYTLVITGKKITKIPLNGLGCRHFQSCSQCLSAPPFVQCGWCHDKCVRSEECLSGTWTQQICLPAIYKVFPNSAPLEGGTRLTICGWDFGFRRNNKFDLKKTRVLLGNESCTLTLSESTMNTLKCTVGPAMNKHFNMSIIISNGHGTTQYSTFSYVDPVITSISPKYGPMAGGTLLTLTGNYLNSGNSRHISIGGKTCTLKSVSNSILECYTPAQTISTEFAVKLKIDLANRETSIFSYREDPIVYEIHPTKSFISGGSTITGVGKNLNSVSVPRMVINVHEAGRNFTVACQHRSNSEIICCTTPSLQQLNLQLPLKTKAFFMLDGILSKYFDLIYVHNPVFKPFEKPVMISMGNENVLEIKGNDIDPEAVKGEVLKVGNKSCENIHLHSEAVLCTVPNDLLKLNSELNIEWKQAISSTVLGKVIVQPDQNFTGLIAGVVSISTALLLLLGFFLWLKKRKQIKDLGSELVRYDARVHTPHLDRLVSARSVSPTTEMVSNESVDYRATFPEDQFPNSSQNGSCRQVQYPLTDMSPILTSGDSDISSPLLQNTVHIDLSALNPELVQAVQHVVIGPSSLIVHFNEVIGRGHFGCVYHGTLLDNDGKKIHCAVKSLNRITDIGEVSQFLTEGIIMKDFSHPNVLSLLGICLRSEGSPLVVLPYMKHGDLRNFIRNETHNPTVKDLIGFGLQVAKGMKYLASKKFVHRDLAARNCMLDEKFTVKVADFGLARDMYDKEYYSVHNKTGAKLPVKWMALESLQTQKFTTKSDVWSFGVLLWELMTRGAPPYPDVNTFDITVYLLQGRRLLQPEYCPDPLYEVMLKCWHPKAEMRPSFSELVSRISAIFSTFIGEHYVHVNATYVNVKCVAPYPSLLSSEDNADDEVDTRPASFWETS
# Aurora kinase B, sequence (Q96GD4 whole entry): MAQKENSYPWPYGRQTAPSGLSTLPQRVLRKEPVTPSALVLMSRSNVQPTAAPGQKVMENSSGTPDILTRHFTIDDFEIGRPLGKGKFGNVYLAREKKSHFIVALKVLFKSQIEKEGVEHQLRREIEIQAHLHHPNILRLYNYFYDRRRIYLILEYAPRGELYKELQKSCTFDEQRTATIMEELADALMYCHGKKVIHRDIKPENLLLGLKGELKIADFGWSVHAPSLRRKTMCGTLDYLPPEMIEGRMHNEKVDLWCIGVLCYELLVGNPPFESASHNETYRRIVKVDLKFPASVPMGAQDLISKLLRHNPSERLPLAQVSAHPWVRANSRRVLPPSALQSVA
# Tyrosine-protein kinase Lck, sequence (P06239 whole entry): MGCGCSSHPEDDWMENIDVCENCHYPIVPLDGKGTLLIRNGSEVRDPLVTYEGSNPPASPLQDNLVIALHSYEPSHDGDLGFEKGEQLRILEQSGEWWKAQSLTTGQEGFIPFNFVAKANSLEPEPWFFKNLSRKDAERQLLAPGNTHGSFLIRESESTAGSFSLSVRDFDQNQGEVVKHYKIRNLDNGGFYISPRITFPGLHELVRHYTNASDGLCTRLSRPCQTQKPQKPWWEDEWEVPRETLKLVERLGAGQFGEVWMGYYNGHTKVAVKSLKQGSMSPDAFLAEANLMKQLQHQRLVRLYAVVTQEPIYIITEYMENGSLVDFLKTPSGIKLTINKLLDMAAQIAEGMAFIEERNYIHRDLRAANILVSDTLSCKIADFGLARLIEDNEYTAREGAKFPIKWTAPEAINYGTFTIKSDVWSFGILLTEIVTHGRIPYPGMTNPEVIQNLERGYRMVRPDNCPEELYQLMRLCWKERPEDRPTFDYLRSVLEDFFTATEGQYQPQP
# Angiopoietin-1 receptor, sequence (Q02763 whole entry): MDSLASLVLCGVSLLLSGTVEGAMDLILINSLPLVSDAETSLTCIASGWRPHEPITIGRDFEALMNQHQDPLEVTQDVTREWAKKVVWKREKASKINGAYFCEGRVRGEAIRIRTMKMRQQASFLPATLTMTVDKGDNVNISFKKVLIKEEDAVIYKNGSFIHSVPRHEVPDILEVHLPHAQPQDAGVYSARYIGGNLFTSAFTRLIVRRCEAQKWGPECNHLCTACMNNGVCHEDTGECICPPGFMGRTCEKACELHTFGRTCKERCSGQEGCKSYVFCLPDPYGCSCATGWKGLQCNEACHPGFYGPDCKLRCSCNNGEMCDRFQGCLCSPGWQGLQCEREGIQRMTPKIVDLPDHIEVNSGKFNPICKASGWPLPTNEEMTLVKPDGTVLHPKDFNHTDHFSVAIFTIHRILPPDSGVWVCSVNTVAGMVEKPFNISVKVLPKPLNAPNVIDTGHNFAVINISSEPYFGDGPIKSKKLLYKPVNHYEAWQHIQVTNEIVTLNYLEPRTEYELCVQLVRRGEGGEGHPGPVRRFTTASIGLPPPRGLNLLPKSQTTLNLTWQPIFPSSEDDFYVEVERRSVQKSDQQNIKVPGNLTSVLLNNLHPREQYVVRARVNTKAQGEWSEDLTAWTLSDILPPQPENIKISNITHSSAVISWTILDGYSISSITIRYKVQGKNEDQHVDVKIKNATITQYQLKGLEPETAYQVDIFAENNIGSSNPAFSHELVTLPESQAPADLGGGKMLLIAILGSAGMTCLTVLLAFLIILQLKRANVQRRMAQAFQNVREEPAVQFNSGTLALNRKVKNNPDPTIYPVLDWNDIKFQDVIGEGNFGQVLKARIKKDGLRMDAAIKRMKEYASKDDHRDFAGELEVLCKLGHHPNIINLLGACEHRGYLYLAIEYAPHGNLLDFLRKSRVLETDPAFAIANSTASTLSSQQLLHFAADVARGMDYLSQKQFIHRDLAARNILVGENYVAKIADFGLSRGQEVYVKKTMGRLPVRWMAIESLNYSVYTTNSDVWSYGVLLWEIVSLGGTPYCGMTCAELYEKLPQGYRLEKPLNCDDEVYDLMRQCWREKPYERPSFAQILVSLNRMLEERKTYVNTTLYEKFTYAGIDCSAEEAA
# Vascular endothelial growth factor receptor 2, sequence (P35968 whole entry): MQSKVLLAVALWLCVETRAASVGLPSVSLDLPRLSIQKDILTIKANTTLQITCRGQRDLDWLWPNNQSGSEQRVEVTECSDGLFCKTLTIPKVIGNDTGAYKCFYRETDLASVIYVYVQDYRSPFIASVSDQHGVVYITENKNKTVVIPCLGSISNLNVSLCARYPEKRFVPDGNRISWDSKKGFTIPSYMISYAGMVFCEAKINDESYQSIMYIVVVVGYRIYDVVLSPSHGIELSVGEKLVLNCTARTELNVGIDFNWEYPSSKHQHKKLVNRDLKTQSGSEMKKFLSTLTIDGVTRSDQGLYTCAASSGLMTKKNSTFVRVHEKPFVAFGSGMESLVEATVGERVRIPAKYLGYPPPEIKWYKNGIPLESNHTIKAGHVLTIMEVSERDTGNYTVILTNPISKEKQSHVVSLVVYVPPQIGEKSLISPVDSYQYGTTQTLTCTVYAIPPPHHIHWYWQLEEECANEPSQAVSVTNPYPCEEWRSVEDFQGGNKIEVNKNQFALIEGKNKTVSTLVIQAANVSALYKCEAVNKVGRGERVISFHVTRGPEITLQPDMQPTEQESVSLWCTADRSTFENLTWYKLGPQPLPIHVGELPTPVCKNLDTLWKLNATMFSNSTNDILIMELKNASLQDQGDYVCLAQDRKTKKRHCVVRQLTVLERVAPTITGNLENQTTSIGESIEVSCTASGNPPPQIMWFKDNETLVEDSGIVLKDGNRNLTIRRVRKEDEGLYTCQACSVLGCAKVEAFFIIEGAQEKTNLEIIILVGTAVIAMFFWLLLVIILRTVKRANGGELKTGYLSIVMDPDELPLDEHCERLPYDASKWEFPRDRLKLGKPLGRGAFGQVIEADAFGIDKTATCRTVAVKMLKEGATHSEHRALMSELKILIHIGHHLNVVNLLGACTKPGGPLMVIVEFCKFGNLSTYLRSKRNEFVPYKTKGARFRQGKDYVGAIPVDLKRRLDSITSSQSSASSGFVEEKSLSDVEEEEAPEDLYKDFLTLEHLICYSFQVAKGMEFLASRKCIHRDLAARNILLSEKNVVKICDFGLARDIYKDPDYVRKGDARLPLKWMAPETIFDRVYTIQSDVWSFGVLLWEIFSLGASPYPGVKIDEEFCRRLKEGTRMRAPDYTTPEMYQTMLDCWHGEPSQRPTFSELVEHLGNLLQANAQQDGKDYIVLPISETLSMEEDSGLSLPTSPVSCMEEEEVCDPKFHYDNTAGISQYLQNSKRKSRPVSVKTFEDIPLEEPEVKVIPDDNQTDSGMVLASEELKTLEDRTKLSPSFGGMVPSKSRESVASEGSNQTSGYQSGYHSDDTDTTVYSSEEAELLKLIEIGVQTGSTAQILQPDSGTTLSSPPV
Structure (SMILES),IC50 (HUVEC [1]) [nM],IC50 [2] [nM],IC50 (Angiopoietin-1 receptor) [nM],IC50 (HUVEC [3]) [nM],IC50 (Aurora kinase A) [nM],IC50 [4] [nM],IC50 [5] [nM],Selectivity ratio (HUVEC [6]),IC50 (Aurora kinase B) [nM],microsomal CLint at 1 µM [7] [µL/min/mg],Vd [8] [L/kg],AUC(0-inf) [9] [ng·h/mL],clearance [10] [mL/min/kg],Tmax [11] [min],microsomal CLint at 1 µM [12] [µL/min/mg],Cmax [13] [ng/mL],bioavailability [14] [%],half-life [15] [min],Activity [16],solubility [17] [µg/mL]
CCCNC(=O)c1cccc2cc(Oc3ccnc4cc(OC)c(OC)cc34)ccc12,600,1300,4300,7.4,1700,,,,,,,,,,,,,,,
COc1cc2nccc(Oc3ccc4c(C(=O)NC5CCCC5)cccc4c3)c2cc1OC,1140,1300,1400,6.6,620,15,3200,>100,,,,,,,,,,,,
COc1ccc2c(Oc3ccc4c(C(N)=O)cccc4c3)ccnc2c1,,,25000,16,8300,,20000,,130,,,,,,,,,,,
COc1cc2ncnc(Oc3ccc4c(C(N)=O)cccc4c3)c2cc1OC,,,8300,16,8300,,20000,,680,,,,,,,,,,,
COCCCNC(=O)c1cccc2cc(Oc3ccnc4cc(OC)c(OC)cc34)ccc12,,1000,8300,7.1,3500,4.2,,>100,,,,,,,,,,,,
COc1cc2nccc(Oc3ccc4c(C(=O)NC5(C)CC5)cccc4c3)c2cc1OC,1140,2000,1100,70,560,,5000,,62,,,,,,,,,,,
COc1cc2nccc(Oc3ccc4c(C(=O)NCC(F)(F)F)cccc4c3)c2cc1OC,1140,25000,25000,24,930,3.8,20000,,16,,,,,,,,,,,
COCCNC(=O)c1cccc2cc(Oc3ccnc4cc(OC)ccc34)ccc12,,,25000,20,8300,28,20000,>100,,,,,,,,,,,,
COc1cc2ncnc(Oc3ccc4c(C(=O)NC5CC5)cccc4c3)c2cc1OC,,,7400,7.3,8300,2.9,20000,>100,360,,,,,,,,,,,
COc1cc2nccc(Oc3ccc4c(C(=O)NCC5CC5)cccc4c3)c2cc1OC,1140,1100,9400,22,840,11,5300,,10,,,,,,,,,,,
COc1cc2nccc(Oc3ccc4c(C(=O)NC5CC5)cccc4c3)c2cc1C(N)=O,,,1800,1.2,4400,0.37,20000,>100,185,12,0.379,900,8.47,40.2,16,715,39,75.6,,
COc1ccc2c(Oc3ccc4c(C(=O)NC5CC5)cccc4c3)ccnc2c1,,,8300,3.4,8300,0.45,20000,>100,,,,,,,,,,,,
CCNC(=O)c1cccc2cc(Oc3ccnc4cc(OC)c(OC)cc34)ccc12,150,1200,25000,0.33,1500,1.3,20000,>100,46,,,,,,,,,,,
COCCNC(=O)c1cccc2cc(Oc3ccnc4cc(OC)c(C(N)=O)cc34)ccc12,,,8300,0.8,8300,22,6700,>100,233,4,0.751,164,50.8,18,95,61,12,18.6,,
COc1cc2nccc(Oc3ccc4c(C(N)=O)cccc4c3)c2cc1C(N)=O,,,5300,,6800,,7400,,390,,,,,,,,,,,
COc1cc2nccc(Oc3ccc4c(C(=O)NC5CCC5)cccc4c3)c2cc1OC,1140,1000,4000,6.8,440,1.3,7600,>100,,,,,,,,,,,,
COCCNC(=O)c1cccc2cc(Oc3ncnc4cc(OC)c(OC)cc34)ccc12,,,8300,,25000,314,20000,>100,385,,,,,,,,,,Active,
COc1cc2nccc(Oc3ccc4c(C(=O)Nc5ccc(Cl)cc5)cccc4c3)c2cc1OC,1140,,580,7.6,371,,,,,,,,,,,,,,,1.1
COc1cc2nccc(Oc3ccc4c(C(=O)NC(C)(C)C)cccc4c3)c2cc1OC,,4300,25000,,3700,1500,11000,>100,,,,,,,,,,,,
CNC(=O)c1cccc2cc(Oc3ccnc4cc(OC)c(OC)cc34)ccc12,46,700,25000,0.45,3600,,20000,,110,,,,,,,,,,,
COc1cc2nccc(Oc3ccc4c(C(=O)NC(C)C)cccc4c3)c2cc1OC,1140,1800,25000,4.4,3600,5.9,20000,>100,190,,,,,,,,,,,
